This note sets out measurements from ChEMBL document CHEMBL1132229, “3,7-Disubstituted-1,2,3,4-tetrahydroisoquinolines display remarkable potency and selectivity as inhibitors of phenylethanolamine N-methyltransferase versus the alpha2-adrenoceptor” (J Med Chem, 1999).

Each structure is given as a SMILES string.

The target of experiment [1] is T1, Phenylethanolamine N-methyltransferase (Bos taurus, UniProt P10938).
T1 sequence (P10938 whole entry): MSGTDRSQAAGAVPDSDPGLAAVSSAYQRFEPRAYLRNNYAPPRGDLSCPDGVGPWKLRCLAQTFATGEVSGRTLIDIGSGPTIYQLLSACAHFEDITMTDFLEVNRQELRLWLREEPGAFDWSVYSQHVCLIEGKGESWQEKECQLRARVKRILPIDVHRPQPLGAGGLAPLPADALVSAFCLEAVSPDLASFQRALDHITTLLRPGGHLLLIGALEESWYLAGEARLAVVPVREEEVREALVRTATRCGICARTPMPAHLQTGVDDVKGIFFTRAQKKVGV
In words: Inhibition of bovine adrenal Phenylethanolamine N-Methyltransferase.

The nature of experiment [2]: Relative affinity for PNMT and alpha2 adrenergic receptors.
The target in experiment [3] is T2, Adrenergic receptor alpha-2 (Rattus norvegicus, UniProt P22086+P19328+P22909).
T2 sequence (P22086 whole entry): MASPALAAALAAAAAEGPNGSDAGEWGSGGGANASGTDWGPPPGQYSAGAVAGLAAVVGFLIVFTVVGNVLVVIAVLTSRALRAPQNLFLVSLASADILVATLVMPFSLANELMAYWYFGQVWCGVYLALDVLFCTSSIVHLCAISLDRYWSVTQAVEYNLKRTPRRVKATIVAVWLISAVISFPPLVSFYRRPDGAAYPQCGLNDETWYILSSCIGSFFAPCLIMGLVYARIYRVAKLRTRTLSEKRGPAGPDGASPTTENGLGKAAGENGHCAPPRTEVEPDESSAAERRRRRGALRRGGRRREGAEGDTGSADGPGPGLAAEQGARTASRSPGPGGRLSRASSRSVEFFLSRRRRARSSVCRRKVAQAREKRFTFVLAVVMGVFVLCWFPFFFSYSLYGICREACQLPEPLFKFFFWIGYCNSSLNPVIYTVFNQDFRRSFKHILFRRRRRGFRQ
T2 sequence (P19328 whole entry): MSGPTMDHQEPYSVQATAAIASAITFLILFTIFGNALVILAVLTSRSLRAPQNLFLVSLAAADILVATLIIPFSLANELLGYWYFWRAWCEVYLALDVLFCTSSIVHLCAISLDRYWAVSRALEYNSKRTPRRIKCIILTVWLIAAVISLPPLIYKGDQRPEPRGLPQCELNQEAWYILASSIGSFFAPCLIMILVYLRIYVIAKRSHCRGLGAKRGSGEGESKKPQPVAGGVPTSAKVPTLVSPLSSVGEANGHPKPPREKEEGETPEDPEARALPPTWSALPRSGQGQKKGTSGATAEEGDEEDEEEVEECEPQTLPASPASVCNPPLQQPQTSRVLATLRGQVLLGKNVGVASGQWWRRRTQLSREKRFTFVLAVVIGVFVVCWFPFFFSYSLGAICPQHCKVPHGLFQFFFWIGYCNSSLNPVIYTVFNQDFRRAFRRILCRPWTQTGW
T2 sequence (P22909 whole entry): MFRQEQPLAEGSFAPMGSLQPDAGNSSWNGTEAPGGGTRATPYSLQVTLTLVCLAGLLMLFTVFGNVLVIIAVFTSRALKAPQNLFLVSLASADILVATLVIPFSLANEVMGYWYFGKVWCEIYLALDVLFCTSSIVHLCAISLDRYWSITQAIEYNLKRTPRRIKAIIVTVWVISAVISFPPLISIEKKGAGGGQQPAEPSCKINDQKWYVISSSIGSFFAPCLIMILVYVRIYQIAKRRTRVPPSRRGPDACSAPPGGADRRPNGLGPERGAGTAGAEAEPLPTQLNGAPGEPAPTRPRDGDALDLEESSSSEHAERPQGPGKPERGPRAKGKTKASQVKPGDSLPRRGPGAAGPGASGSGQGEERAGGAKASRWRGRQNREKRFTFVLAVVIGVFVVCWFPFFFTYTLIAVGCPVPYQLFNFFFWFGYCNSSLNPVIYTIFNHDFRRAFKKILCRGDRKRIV
In words: Displacement of [3H]clonidine from Alpha-2 adrenergic receptor of rat cortical membranes. The class given is cell membranes, Membrane. In a few lines: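 Male Sprague-Dawley rat cortex homogenized in ice-cold 50 mM Tris/HCl (pH 7.7 at 25 °C), washed by three 50000g spins, resuspended at 200 volumes. [3H]clonidine 4.0 nM final; 25 °C, 30 min; terminated by vacuum filtration on GF/B filters and scintillation counting. Nonspecific binding with 2 μM phentolamine.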
On the technique in general: In a radioligand displacement assay an active substance lowers the binding of a labelled ligand.

In experiment [4] the target is Adrenergic receptor alpha-2 (Rattus norvegicus) (UniProt P22086+P19328+P22909). In words: Stereo selectivity ratio for alpha-2(-)/(+) activities.
For experiment [5], the target named is T3, Phenylethanolamine N-methyltransferase (Bos taurus) (UniProt P10938).
T3 sequence (whole entry): T1 sequence (P10938 whole entry)
As to the kind of experiment: Stereo selectivity ratio for PNMT(-)/(+ ) activities.

Experiment [6] deals with T1, Phenylethanolamine N-methyltransferase. In words: In vitro inhibitory activity against bovine adrenal phenylethanolamine N-methyl transferase.
Experiment [7] concerns the target T2, Adrenergic receptor alpha-2. As to the kind of experiment: In vitro binding affinity towards cortical membranes of male Sprague-Dawley rats alpha-2 adrenergic receptor by replacing [3H]clonidine. In a few lines: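 Rat cortex (male Sprague-Dawley) homogenised in ice-cold 50 mM Tris/HCl pH 7.7, washed by three 50000g spins. Tissue incubated with 4.0 nM [3H]clonidine (final) and drug at five concentrations over a 16-fold range, 25 °C for 30 min. Bound ligand collected by vacuum filtration on GF/B filters and counted. Nonspecific binding set with 2 μM phentolamine. Quadruplicate. IC50 from log-probit analysis; Ki = IC50/(1+[clonidine]/KD).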

In experiment [8] the target is T1, Phenylethanolamine N-methyltransferase. In words: In vitro inhibitory activity against bovine adrenal Phenylethanolamine N-Methyltransferase (for +- stereoisomer).

As usually defined, the Ki is a dissociation constant, usually derived from enzyme kinetics or from competition with a known ligand.

`O=[N+]([O-])c1ccc2c(c1)CNC(CO)C2` (centres undefined): the Ki in experiment [1] was 0.29 µM.

In turn, `NS(=O)(=O)c1ccc2c(c1)CNC(CO)C2` (centres undefined) gave a Ki in experiment [1] of 0.34 µM. Moreover, in experiment [2], the Selectivity stood at 4100.

For `C[C@H]1Cc2ccc([N+](=O)[O-])cc2CN1`, in experiment [1], the Ki is 0.25 µM.

`CC1Cc2ccc([N+](=O)[O-])cc2CN1` (centres undefined): the Ki in experiment [1] came out at 0.49 µM; in experiment [3], 31 µM. In addition, the Selectivity in experiment [2] was found to be 63.

With `C[C@@H]1Cc2ccc([N+](=O)[O-])cc2CN1`, the values for the Ratio in experiment [4] and in experiment [5] were 2.8 and 5.2, respectively. In experiment [1], this molecule showed a Ki of 1.3 µM. Further, the Selectivity in experiment [2] amounted to 41.

Molecule `O=C(O)C1Cc2ccccc2CN1` (centres undefined) registered a Ki in experiment [6] of over 2000 µM.

The molecule `COCC1Cc2ccccc2CN1` (centres undefined) had a Ki in experiment [1] of 9.2 µM. In experiment [2], the Selectivity came out at 0.3.

In experiment [1], `OC[C@@H]1Cc2ccccc2CN1` came in with an inhibition constant Ki of 15 µM. In experiment [2], the Selectivity was 1.1.

In the case of `CCC1Cc2ccccc2CN1` (centres undefined), the Ki in experiment [7] turned out to be 0.66 µM.

With `O=[N+]([O-])c1ccc2c(c1)CN[C@@H](CO)C2`, the affinity in experiment [1], expressed as Ki, was 0.24 µM.

In experiment [1], `CS(=O)(=O)c1ccc2c(c1)CNC(CO)C2` (centres undefined) yielded a Ki of 0.64 µM. In experiment [2], this molecule came in with a Selectivity of 1000.

As to `NC(=O)C1Cc2ccccc2CN1` (centres undefined), in experiment [3], the Ki was determined as 250 µM.

Consider `OCC1Cc2ccccc2CN1` (centres undefined), for which, in experiment [8], the affinity corresponds to a Ki of 1.1 µM. The Selectivity in experiment [2] stood at 6.

With `O=[N+]([O-])c1ccc2c(c1)CN[C@H](CO)C2`, the Ki in experiment [1] stood at 0.9 µM.

Consider `OC[C@H]1Cc2ccccc2CN1`, for which the figures for the Ratio in experiment [4] and in experiment [5] were 3.9 and 27, respectively. The same molecule came in with a Ki in experiment [1] of 0.56 µM. In addition, the Selectivity in experiment [2] was 7.9.

`COC(=O)C1Cc2ccccc2CN1` (centres undefined) showed a Ki in experiment [3] of 11 µM.
